Test system: not listed separately
Assay: Half-life time of the compound
Type: ADME
Conditions: not given

SMILES	half-life
COc1cccc2c1C(=O)c1c(O)c3c(c(O)c1C2=O)C[C@@](O)(C(=O)COC(=O)CNC(C)=O)C[C@@H]3OC1CC(NC(=O)C(F)(F)F)C(O)C(C)O1 (some centres undefined)	10 min
COc1cccc2c1C(=O)c1c(O)c3c(c(O)c1C2=O)C[C@@](O)(C(=O)COC(=O)CCC(NC(C)=O)C(=O)O)C[C@@H]3OC1CC(NC(=O)C(F)(F)F)C(O)C(C)O1 (some centres undefined)	16 min
COc1cccc2c1C(=O)c1c(O)c3c(c(O)c1C2=O)C[C@@](O)(C(=O)COC(=O)CCC(NC(C)=O)C(N)=O)C[C@@H]3OC1CC(NC(=O)C(F)(F)F)C(O)C(C)O1 (some centres undefined)	24 min
COc1cccc2c1C(=O)c1c(O)c3c(c(O)c1C2=O)C[C@@](O)(C(=O)COC(=O)C(Cc1ccccc1)NC(C)=O)C[C@@H]3OC1CC(NC(=O)C(F)(F)F)C(O)C(C)O1 (some centres undefined)	14 min
COc1cccc2c1C(=O)c1c(O)c3c(c(O)c1C2=O)C[C@@](O)(C(=O)COC(=O)C(CC(C)C)NC(C)=O)C[C@@H]3OC1CC(NC(=O)C(F)(F)F)C(O)C(C)O1 (some centres undefined)	65 min
COc1cccc2c1C(=O)c1c(O)c3c(c(O)c1C2=O)C[C@@](O)(C(=O)COC(=O)C(CCSC)NC(C)=O)C[C@@H]3OC1CC(NC(=O)C(F)(F)F)C(O)C(C)O1 (some centres undefined)	38 min
COc1cccc2c1C(=O)c1c(O)c3c(c(O)c1C2=O)C[C@@](O)(C(=O)COC(=O)CC(NC(C)=O)C(=O)O)C[C@@H]3OC1CC(NC(=O)C(F)(F)F)C(O)C(C)O1 (some centres undefined)	18 min
COc1cccc2c1C(=O)c1c(O)c3c(c(O)c1C2=O)C[C@@](O)(C(=O)COC(=O)C(C)NC(C)=O)C[C@@H]3OC1CC(NC(=O)C(F)(F)F)C(O)C(C)O1 (some centres undefined)	18 min
COc1cccc2c1C(=O)c1c(O)c3c(c(O)c1C2=O)C[C@@](O)(C(=O)COC(=O)CNC(=O)c1ccccc1)C[C@@H]3OC1CC(NC(=O)C(F)(F)F)C(O)C(C)O1 (some centres undefined)	3.5 min

Test system: CCRF-CEM
Assay: In vitro antitumor activity in CCRF-CEM culture of human leukemic lymphocytes
Type: functional
Conditions: read-out: ID50 (the source's name)
Summary of the method: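 CCRF-CEM human leukemic lymphoblasts were grown in suspension in Eagle's MEM with 10% fetal bovine serum and exposed to drug continuously for 48 h. ID50 is the concentration giving 50% reduction in growth relative to untreated control cultures.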

SMILES	IC50
COc1cccc2c1C(=O)c1c(O)c3c(c(O)c1C2=O)C[C@@](O)(C(=O)COC(=O)CNC(C)=O)C[C@@H]3OC1CC(NC(=O)C(F)(F)F)C(O)C(C)O1 (some centres undefined)	140 nM
COc1cccc2c1C(=O)c1c(O)c3c(c(O)c1C2=O)C[C@@](O)(C(=O)COC(=O)CCC(NC(C)=O)C(=O)O)C[C@@H]3OC1CC(NC(=O)C(F)(F)F)C(O)C(C)O1 (some centres undefined)	160 nM
COc1cccc2c1C(=O)c1c(O)c3c(c(O)c1C2=O)C[C@@](O)(C(=O)CO)C[C@@H]3O[C@H]1C[C@H](N)[C@H](O)[C@H](C)O1 [DOXORUBICIN]	30 nM
CCCCC(=O)OCC(=O)[C@]1(O)Cc2c(O)c3c(c(O)c2[C@@H](OC2CC(NC(=O)C(F)(F)F)C(O)C(C)O2)C1)C(=O)c1c(OC)cccc1C3=O (some centres undefined)	230 nM
COc1cccc2c1C(=O)c1c(O)c3c(c(O)c1C2=O)C[C@@](O)(C(=O)COC(=O)CCC(NC(C)=O)C(N)=O)C[C@@H]3OC1CC(NC(=O)C(F)(F)F)C(O)C(C)O1 (some centres undefined)	120 nM
COc1cccc2c1C(=O)c1c(O)c3c(c(O)c1C2=O)C[C@@](O)(C(=O)COC(=O)C(Cc1ccccc1)NC(C)=O)C[C@@H]3OC1CC(NC(=O)C(F)(F)F)C(O)C(C)O1 (some centres undefined)	90 nM
COc1cccc2c1C(=O)c1c(O)c3c(c(O)c1C2=O)C[C@@](O)(C(=O)COC(=O)C(CC(C)C)NC(C)=O)C[C@@H]3OC1CC(NC(=O)C(F)(F)F)C(O)C(C)O1 (some centres undefined)	150 nM
COc1cccc2c1C(=O)c1c(O)c3c(c(O)c1C2=O)C[C@@](O)(C(=O)COC(=O)C(CCSC)NC(C)=O)C[C@@H]3OC1CC(NC(=O)C(F)(F)F)C(O)C(C)O1 (some centres undefined)	830 nM
COc1cccc2c1C(=O)c1c(O)c3c(c(O)c1C2=O)C[C@@](O)(C(=O)COC(=O)CC(NC(C)=O)C(=O)O)C[C@@H]3OC1CC(NC(=O)C(F)(F)F)C(O)C(C)O1 (some centres undefined)	1000 nM
COc1cccc2c1C(=O)c1c(O)c3c(c(O)c1C2=O)C[C@@](O)(C(=O)COC(=O)C(C)NC(C)=O)C[C@@H]3OC1CC(NC(=O)C(F)(F)F)C(O)C(C)O1 (some centres undefined)	150 nM
COc1cccc2c1C(=O)c1c(O)c3c(c(O)c1C2=O)C[C@@](O)(C(=O)COC(=O)C(NC(C)=O)C(C)C)C[C@@H]3OC1CC(NC(=O)C(F)(F)F)C(O)C(C)O1 (some centres undefined)	140 nM
COc1cccc2c1C(=O)c1c(O)c3c(c(O)c1C2=O)C[C@@](O)(C(=O)COC(=O)C1CCCN1C(C)=O)C[C@@H]3OC1CC(NC(=O)C(F)(F)F)C(O)C(C)O1 (some centres undefined)	300 nM
COc1cccc2c1C(=O)c1c(O)c3c(c(O)c1C2=O)C[C@@](O)(C(=O)COC(=O)CNC(=O)c1ccccc1)C[C@@H]3OC1CC(NC(=O)C(F)(F)F)C(O)C(C)O1 (some centres undefined)	120 nM

Test system: Mus musculus
Assay: Compound was evaluated in vivo for antileukemic activity in B6D2F1 male mice
Type: functional
Conditions: not given
Summary of the method: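 P388 leukemia model, run essentially per NCI standard protocols: 10⁶ tumor cells injected ip into B6D2F1 male mice on day 0. Drug given ip once daily for 4 days starting day 1; highest dose tested 50 mg/kg per day. Read-out is percent increase in life span (ILS) versus untreated controls, with long-term survivors (>40 days) noted.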

SMILES	ILS
COc1cccc2c1C(=O)c1c(O)c3c(c(O)c1C2=O)C[C@@](O)(C(=O)COC(=O)CNC(C)=O)C[C@@H]3OC1CC(NC(=O)C(F)(F)F)C(O)C(C)O1 (some centres undefined)	105%
COc1cccc2c1C(=O)c1c(O)c3c(c(O)c1C2=O)C[C@@](O)(C(=O)CO)C[C@@H]3O[C@H]1C[C@H](N)[C@H](O)[C@H](C)O1 [DOXORUBICIN]	145%
COc1cccc2c1C(=O)c1c(O)c3c(c(O)c1C2=O)C[C@@](O)(C(=O)COC(=O)C(Cc1ccccc1)NC(C)=O)C[C@@H]3OC1CC(NC(=O)C(F)(F)F)C(O)C(C)O1 (some centres undefined)	173%
COc1cccc2c1C(=O)c1c(O)c3c(c(O)c1C2=O)C[C@@](O)(C(=O)COC(=O)C(CCSC)NC(C)=O)C[C@@H]3OC1CC(NC(=O)C(F)(F)F)C(O)C(C)O1 (some centres undefined)	136%
COc1cccc2c1C(=O)c1c(O)c3c(c(O)c1C2=O)C[C@@](O)(C(=O)COC(=O)C(C)NC(C)=O)C[C@@H]3OC1CC(NC(=O)C(F)(F)F)C(O)C(C)O1 (some centres undefined)	163%

Test system: not listed separately
Assay: % hydrolysis in 60 min
Conditions: not given

SMILES	% hydrolysis at 1 h
COc1cccc2c1C(=O)c1c(O)c3c(c(O)c1C2=O)C[C@@](O)(C(=O)COC(=O)C1CCCN1C(C)=O)C[C@@H]3OC1CC(NC(=O)C(F)(F)F)C(O)C(C)O1 (some centres undefined)	4%

Test system: not listed separately
Assay: % hydrolysis in 60 min
Conditions: not given
Remark: another data set of the same source

SMILES	% hydrolysis at 1 h
COc1cccc2c1C(=O)c1c(O)c3c(c(O)c1C2=O)C[C@@](O)(C(=O)COC(=O)C(NC(C)=O)C(C)C)C[C@@H]3OC1CC(NC(=O)C(F)(F)F)C(O)C(C)O1 (some centres undefined)	8%

— ChEMBL document CHEMBL1123314, “Adriamycin analogues. Preparation and biological evaluation of some N-(trifluoroacetyl)-14-O-[(N-acetylamino)acyl]adriamycin derivatives” (J Med Chem, 1986)
